PMI act: activators of human phosphomannose isomerase; P34949; purified human PMI, coupled resazurin fluorescence, 20 min; stronger effect = higher value; 1 = vehicle control, 0 substrate-free wells; activation factor at 20 µM; 190,000 tested, 0.005% active; AID 1214;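 active = activation factor of 2 or more at 20 µM, relative to plate controls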
Target sequence (P34949 whole entry, looked up): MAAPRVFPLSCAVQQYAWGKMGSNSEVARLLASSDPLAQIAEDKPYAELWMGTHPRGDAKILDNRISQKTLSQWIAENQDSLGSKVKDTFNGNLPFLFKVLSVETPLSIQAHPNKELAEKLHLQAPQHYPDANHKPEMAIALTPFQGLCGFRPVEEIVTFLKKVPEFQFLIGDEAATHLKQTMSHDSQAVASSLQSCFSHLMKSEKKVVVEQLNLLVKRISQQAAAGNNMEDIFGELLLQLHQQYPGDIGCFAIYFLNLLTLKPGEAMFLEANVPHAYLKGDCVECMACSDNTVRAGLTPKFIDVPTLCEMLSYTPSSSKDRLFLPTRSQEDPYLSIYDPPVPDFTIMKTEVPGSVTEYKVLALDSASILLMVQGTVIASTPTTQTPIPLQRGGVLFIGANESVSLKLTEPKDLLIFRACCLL
PMI act satM6P: increases human PMI activity with near-saturating mannose 6-phosphate | 190,000 tested, 0.34% active | AID 1216 | activation factor at 20 µM | P34949 | coupled PMI enzyme assay, resazurin fluorescence, 20 min; stronger effect = higher value; 1 = untreated enzyme, 0 = substrate-free blank;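 active = activation factor of 2 or more at 20 µM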
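Test system: human phosphomannose isomerase with PGI, G6PDH, diaphorase coupling enzymes; Amount: PMI at 15 ng/mL final; Reagent: Mannose-6-phosphate 1.0 mM (near-saturating) plus 0.22 mM NADP+; Timing: 20 min, room temperature; Technique: resorufin fluorescence at Ex 544/Em 590 nm; Dosing: 20 µM single dose.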
Diaphorase act: activates diaphorase or chemically reduces, flagging diaphorase assay artifacts; Diaphorase/resazurin coupled assay, resorufin fluorescence, 16 min; stronger effect = higher value; 1 = vehicle wells, 0 = NADH-free wells; 190,000 tested, 0.005% active; activation factor at 20 µM; AID 1229;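 active = diaphorase activity raised at least twofold by the compound at 20 µM; inactive = activation factor below 2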
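Test system: Clostridium kluyveri diaphorase, purified enzyme. Buffer or medium: 50 mM HEPES pH 7.4 buffer plus MgCl2 and Tween 20. Also added: 0.114 mM NADH and 0.1 mM resazurin, final amounts. Dosing: compound 20 µM once, DMSO 1%. Schedule: 16 min enzyme reaction, ambient temperature. Detection: fluorescence of resorufin, 544 nm excitation, 590 nm emission.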
WT yeast gro inh: growth inhibition of WT yeast, mitochondrial fusion screen | mitochondrial fusion phenotypic screen, WT strain | inhibition, % at 10 µM | 190,000 tested, 2.1% active | AID 1362; in the data active = inhibition above about 58%; tested in S. cerevisiae
L major viab: reduces viability of Leishmania major promastigotes | resazurin fluorescence viability | inhibition, % at 10 µM | 200,000 tested, 9% active; in the data active = inhibition above about 50%;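 also: promastigotes grown with compound for 44 hours at 28 °C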
* marks the source's active call; other numbers are inactive results; . = no result given. Only some compounds are listed: those with a hit (about 10% of all), similar ones and a draw of the others.

SMILES | PMI act | PMI act satM6P | Diaphorase act | WT yeast gro inh | L major viab
O=[N+]([O-])/C(=C\Nc1ccccc1Cl)S(=O)(=O)c1ccccc1 | 1.4 | 2.4* | 0.9 | 13.4 | -3.5
CCc1ccccc1S(=O)(=O)Cc1ccc(C(=O)NCc2ccc3c(c2)OCO3)o1 | 1 | 1 | 0.9 | 7.8 | 8.1
O=C(NCCNc1ccc([N+](=O)[O-])cc1)c1ccc(Cl)cc1 | 1 | 0.9 | 0.9 | -3.1 | 34.5
COc1ccc(NC(=O)c2cc(-c3ccccc3Cl)no2)cc1 | 1 | 1 | 0.8 | 84.9* | -4.3
Cc1cc(C)c2c(n1)nn1c(NCCCN(C)C)cc(C)nc21 | 1 | 1 | 1 | 18.1 | 16.5
COc1ccc(OCCOCCOc2ccc(C)cc2[N+](=O)[O-])cc1 | 0.9 | 0.9 | 0.8 | 26.2 | 1.7
CC(=O)Nc1ccc(OS(=O)(=O)c2cc(Cl)ccc2C)cc1 | 0.9 | 1 | 0.9 | -3.5 | 1.2
CC1=CC(C)(C)Nc2ccc(OC(=O)C(Cc3ccccc3)N3C(=O)c4ccccc4C3=O)cc21 (centres undefined) | 0.8 | 0.7 | 0.8 | -8.7 | 98.8*
CC(=O)N/C(=C\c1ccccc1)C(=O)Nc1ccccc1C | 0.9 | 0.9 | 0.9 | 15.4 | -0.6
C/C(=N\NC(=O)c1cc(-c2cccc([N+](=O)[O-])c2)n[nH]1)c1ccccc1O | 1 | 1.1 | 0.9 | 4.1 | -9.4
COc1ccc(NC(=O)/C=C/c2cc(Br)ccc2OC)cc1 | 1 | 0.9 | 0.9 | -18.9 | -4.8
CCOC(=O)C(C)Oc1ccccc1C1NC(=O)NC(C)=C1C(=O)Nc1ccc(C)c(C)c1 (centres undefined) | 0.9 | 1 | 1 | -1.4 | 75.8*
O=C(NC1CCCCC1)N(Cc1ccccc1)Cc1ccco1 | 0.9 | 0.9 | 0.9 | 11.7 | 54.7*
C=CCc1ccccc1OCC(CN1CCCCC1)OC(C)=O (centres undefined) | 1 | 1 | 1 | -4.8 | 65.4*
Cc1cc(OCC(O)CN2CCN(CCO)CC2)ccc1C(C)C (centres undefined) | 1 | 1 | 0.9 | -9.4 | 89.3*
CCCNC(=S)Nc1ccc(Oc2ccccc2)cc1 | 0.9 | 0.9 | 0.8 | -17.8 | 4.9
COC(=O)N/N=C/c1ccc(-c2cc(Cl)cc(Cl)c2)o1 | 1 | 1 | 0.9 | 4.4 | 12.8
Cc1cc(OCC(=O)O/N=C(\N)c2ccccc2)ccc1Br | 1 | 0.9 | 1 | 10.0 | -2.8
Cc1ccc(OCCNC(=O)C(=O)NCc2ccco2)cc1 | 1 | 1 | 1.1 | 4.2 | -5.8
COc1ccc2c(c1)c(=O)c(Br)c(C)n2Cc1ccccc1 | 1 | 1 | 0.8 | 22.4 | -4.2
CO/N=C(/CS(=O)(=O)c1ccc(C)cc1)c1ccc(OC)cc1 | 0.8 | 0.8 | 0.8 | 47.7 | 80.0*
Cc1oc2c(CN3CCCC3)c(O)ccc2c(=O)c1-c1ccccc1 | 0.9 | 0.9 | 1 | 6.9 | 5.1
COc1ccc(N2C(=O)C(Cl)=C(Nc3ccccc3O)C2=O)cc1 | 0.9 | 0.9 | 0.7 | -11.6 | 98.5*
O=C(Cn1c(=O)oc2cc(S(=O)(=O)N3CCCC3)ccc21)NCc1ccc(F)cc1 | 1.1 | 1 | 0.9 | -0.2 | 98.3*
CCOC(=O)N1CCN(C(=O)C2CCN(Cc3cccc(OCc4ccccc4)c3)CC2)CC1 | 1 | 1.1 | 0.9 | -11.0 | -10.4
SMILES | PMI act | PMI act satM6P | Diaphorase act | WT yeast gro inh | L major viab
CCCCn1nnc(NC(=O)c2ccc(-c3cccc(Cl)c3)o2)n1 | 1 | 1 | 1.1 | 34.9 | 50.9*
COc1ccc(/C=C2\SC(=S)N(Cc3cccnc3)C2=O)cc1C | 0.7 | 0.8 | 0.8 | 23.6 | 15.8
Oc1ccc(Cl)cc1-c1cc(-c2ccco2)[nH]n1 | 1 | 0.9 | 0.8 | 4.7 | 90.3*
COc1ccc(N/C(C)=C/C(=S)Nc2ccccc2)cc1 | 0.8 | 0.5 | 0.7 | 3.8 | 27.3
CCOC(=O)c1ccc(NC(=O)CSc2nc3c(c(=O)n2CC)SC(C)C3)cc1 (centres undefined) | 0.8 | 0.8 | 0.7 | -0.2 | 53.1*
O=C(N/C(=C/c1cn(-c2ccccc2)nc1-c1ccccc1)C(=O)N1CCOCC1)c1ccc(Cl)cc1Cl | 1 | 1 | 1 | -7.7 | -0.6
COC(=O)COc1cc(OCC(=O)OC)c2c(C)c(Cl)c(=O)oc2c1 | 1.1 | 1 | 1 | -9.2 | 50.8*
CCOC(=O)c1cc2c(=O)n3cccc(C)c3nc2n(C)c1=N | 1.1 | 1 | 1 | -7.1 | 97.7*
C/C(=N\NC(=O)c1cc(-c2ccncc2)nc2ccccc12)c1ccc(N2CCOCC2)cc1 | 0.9 | 0.8 | 0.8 | -15.4 | 96.9*
COc1ccc(Oc2cn[nH]c2-c2ccc(O)cc2O)cc1 | 1 | 1 | 0.9 | 21.2 | 57.7*
